In ChEMBL document CHEMBL1143088, “Non-acidic pyrazole EP1 receptor antagonists with in vivo analgesic efficacy” (Bioorg Med Chem Lett, 2008):

Assays:
[1] = Distribution coefficient, logD at pH 7.4; type: physicochemical; conditions: octanol/water
Outline: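 Distribution coefficient between n-octanol and water buffered to pH 7.4; log10 of ratio of equilibrium concentrations of all species.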

[2] = Volume of distribution at steady state in rat at 10 mL/h/kg, iv; type: ADME, organism-based; conditions: in vivo, read-out: Vdss
Outline: (§1)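 Male rats (n = 1 per compound) dosed iv at 10 mL/h/kg over 1 h via femoral vein cannula, target 1 mg free compound/kg, formulated at 0.1 mg/mL in 0.9% saline with 2% DMSO and 10–20% Kleptose (some with a molar equivalent NaOH), filtered before dosing.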

[3] = molecular target: T1, Prostaglandin E2 receptor EP1 subtype (Homo sapiens, UniProt P34995); experiment: Displacement of [3H]PGE2 from human PGE2-EP1 receptor expressed in CHO-K1 cells; type: cell-based
T1 sequence (P34995 whole entry): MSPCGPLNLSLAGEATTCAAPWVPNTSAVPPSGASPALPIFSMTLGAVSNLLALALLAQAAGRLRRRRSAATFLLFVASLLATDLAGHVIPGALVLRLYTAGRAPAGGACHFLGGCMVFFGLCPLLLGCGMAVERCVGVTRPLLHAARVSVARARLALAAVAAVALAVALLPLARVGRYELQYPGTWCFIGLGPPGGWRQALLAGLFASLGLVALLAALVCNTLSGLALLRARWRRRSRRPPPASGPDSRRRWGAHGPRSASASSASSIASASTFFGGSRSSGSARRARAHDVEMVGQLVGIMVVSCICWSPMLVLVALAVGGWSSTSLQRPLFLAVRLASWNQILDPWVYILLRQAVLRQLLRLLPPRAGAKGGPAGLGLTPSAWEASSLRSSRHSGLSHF

[4] = Clearance in blood in rat at 10 mL/h/kg, iv; type: ADME, organism-based; conditions: whole blood; outline: as §1
[5] = Half life in rat at 10 mL/h/kg, iv; type: ADME, organism-based; conditions: in vivo; outline: as §1

logD [1] | Vd [2] [L/kg] | IC50 [3] [nM] | clearance [4] [mL/min/kg] | half-life [5] [h] | SMILES
3.1 | 3 | 79.4 | 98 |  | Cc1cc(NC(=O)OCc2ccccn2)nn1Cc1cc(Cl)ccc1OCc1ccccc1
> 3.7 |  | 10 |  |  | Cc1cc(NC(=O)CC(C)(C)C)nn1Cc1cc(Cl)ccc1OCc1ccccc1
3.5 |  | 15.8 |  |  | Cc1cc(NC(=O)C2CCCC2)nn1Cc1cc(Cl)ccc1OCc1ccccc1
> 3.7 |  | 25.1 |  |  | Cc1cc(NC(=O)C(C)C)nn1Cc1cc(Cl)ccc1OCc1ccccc1
> 3.7 |  | 50.1 |  |  | Cc1cc(C(=O)NCc2cccnc2)nn1Cc1cc(Cl)ccc1OCc1ccccc1
> 3.7 | 3.6 | 25.1 | 68 | 1.3 | Cc1cc(C(=O)NCc2ccccn2)nn1Cc1cc(Cl)ccc1OCc1ccccc1
> 3.7 |  | 39.8 |  |  | Cc1cc(NC(=O)C(F)(F)c2ccccc2)nn1Cc1cc(Cl)ccc1OCc1ccccc1
> 3.7 |  | 63.1 |  |  | Cc1cc(NC(=O)C(C)(C)c2ccccc2)nn1Cc1cc(Cl)ccc1OCc1ccccc1
2.8 |  | 200 |  |  | Cc1cc(C(=O)Nc2cccc(F)c2)nn1Cc1cc(Cl)ccc1OCc1ccccc1
3.1 |  | 79.4 |  |  | Cc1cc(NC(=O)OCc2ccccc2)nn1Cc1cc(Cl)ccc1OCc1ccccc1
> 3.7 |  | 15.8 | 50 |  | Cc1cc(NC(=O)c2ccccc2)nn1Cc1cc(Cl)ccc1OCc1ccccc1
 |  | 251 |  |  | O=C(Nc1ccn(Cc2cc(Cl)ccc2OCc2ccccc2)n1)c1ccccc1
3.4 |  | 63.1 |  |  | Cc1cc(NC(=O)OC2CCOCC2)nn1Cc1cc(Cl)ccc1OCC(C)C
3.5 |  | 50.1 |  |  | Cc1cc(NC(=O)OC(C)(C)C(F)(F)F)nn1Cc1cc(Cl)ccc1OCC(C)C
3.3 |  | 200 |  |  | Cc1cc(C(=O)NN2CCCCC2)nn1Cc1cc(Cl)ccc1OCC(C)C
3.3 | 3.9 | 25.1 | 124 |  | Cc1cc(NC(=O)OCC(C)C)nn1Cc1cc(Cl)ccc1OCc1ccccc1
3 |  | 79.4 |  |  | Cc1cc(C(=O)Nc2ccc(F)cc2)nn1Cc1cc(Cl)ccc1OCc1ccccc1
> 3.7 |  | 39.8 |  |  | Cc1cc(NC(=O)C2CCCO2)nn1Cc1cc(Cl)ccc1OCc1ccccc1 (stereo not given)
> 3.7 |  | 79.4 |  |  | Cc1cc(C(=O)NCc2ccncc2)nn1Cc1cc(Cl)ccc1OCc1ccccc1
1 |  | 10 |  |  | Cc1cc(C(=O)O)nn1Cc1cc(Cl)ccc1OCc1ccccc1
> 3.7 | 7.5 | 12.6 | 59 | 2.9 | Cc1cc(NC(=O)Cc2ccccc2)nn1Cc1cc(Cl)ccc1OCc1ccccc1
> 3.7 |  | 20 |  |  | Cc1cc(NC(=O)Cc2ccccn2)nn1Cc1cc(Cl)ccc1OCc1ccccc1
> 3.7 | 9.3 | 39.8 | 75 | 4.6 | Cc1cc(C(=O)NCc2ccccc2)nn1Cc1cc(Cl)ccc1OCc1ccccc1
> 3.7 |  | 126 |  |  | Cc1cc(C(=O)Nc2ccccn2)nn1Cc1cc(Cl)ccc1OCc1ccccc1
> 3.7 |  | 39.8 |  |  | Cc1cc(NC(=O)Cc2cccnc2)nn1Cc1cc(Cl)ccc1OCc1ccccc1

logD [1] | Vd [2] [L/kg] | IC50 [3] [nM] | clearance [4] [mL/min/kg] | half-life [5] [h] | SMILES
 |  | 158 |  |  | O=C(Cc1ccccc1)Nc1ccn(Cc2cc(Cl)ccc2OCc2ccccc2)n1
> 3.7 |  | 126 |  |  | Cc1cc(C(=O)NC(C)C)nn1Cc1cc(Cl)ccc1OCc1ccccc1
> 3.7 |  | 100 |  |  | CNC(=O)c1cc(C)n(Cc2cc(Cl)ccc2OCc2ccccc2)n1
> 3.7 |  | 50.1 |  |  | Cc1cc(NC(=O)OC(C)C)nn1Cc1cc(Cl)ccc1OCC(C)C
1.2 |  |  |  |  | Cc1cc(C(=O)O)nn1Cc1cc(Br)ccc1OCc1ccccc1
> 3.7 | 3.5 | 31.6 | 68 | 1.7 | Cc1cc(NC(=O)C2CCCCC2)nn1Cc1cc(Cl)ccc1OCC(C)C
> 3.7 |  | 79.4 |  |  | CCOC(=O)Nc1cc(C)n(Cc2cc(Cl)ccc2OCc2ccccc2)n1
> 3.7 |  | 25.1 |  |  | Cc1cc(NC(=O)C2CCCC2)nn1Cc1cc(Cl)ccc1OCC(C)C
> 3.7 |  | 200 |  |  | COC(=O)Nc1cc(C)n(Cc2cc(Cl)ccc2OCc2ccccc2)n1
2.5 |  |  |  |  | Cc1ccc(-c2cc(Cl)ccc2OCc2ccccc2)n1-c1cccc(C(=O)O)c1
3.1 |  | 251 |  |  | Cc1cc(C(=O)NN2CCOCC2)nn1Cc1cc(Cl)ccc1OCC(C)C
 |  | 398 |  |  | O=C(Cc1ccccn1)Nc1ccn(Cc2cc(Cl)ccc2OCc2ccccc2)n1
> 3.7 |  | 316 |  |  | CC(=O)Nc1cc(C)n(Cc2cc(Cl)ccc2OCc2ccccc2)n1
> 3.7 |  | 31.6 |  |  | Cc1cc(NC(=O)OC(C)(C)C)nn1Cc1cc(Cl)ccc1OCC(C)C
3.1 |  | 25.1 |  |  | Cc1cc(NC(=O)C(F)(F)c2ccccn2)nn1Cc1cc(Cl)ccc1OCc1ccccc1
> 3.7 | 3.3 | 63.1 | 55 | 1 | Cc1cc(NC(=O)C2CCOCC2)nn1Cc1cc(Cl)ccc1OCc1ccccc1
> 3.7 |  | 39.8 |  |  | Cc1cc(NC(=O)C2CCOC2)nn1Cc1cc(Cl)ccc1OCc1ccccc1 (stereo not given)
> 3.7 |  | 12.6 |  |  | Cc1cc(NC(=O)c2c(F)cccc2F)nn1Cc1cc(Cl)ccc1OCc1ccccc1
3.2 |  | 6.31 |  |  | Cc1cc(NC(=O)CC2CCCCC2)nn1Cc1cc(Cl)ccc1OCc1ccccc1
> 3.7 |  | 50.1 |  |  | Cc1cc(NC(=O)Cc2ccncc2)nn1Cc1cc(Cl)ccc1OCc1ccccc1
> 3.7 |  | 39.8 |  |  | Cc1cc(C(=O)Nc2ccccc2)nn1Cc1cc(Cl)ccc1OCc1ccccc1
3.7 |  | 10 |  |  | Cc1cc(C(=O)Nc2c(F)cccc2F)nn1Cc1cc(Cl)ccc1OCc1ccccc1
2.7 | 3.7 | 79.4 | 86 | 0.8 | Cc1cc(NC(=O)O[C@H]2CCOC2)nn1Cc1cc(Cl)ccc1OCc1ccccc1
3.7 |  | 126 |  |  | Cc1cc(C(N)=O)nn1Cc1cc(Cl)ccc1OCc1ccccc1
> 3.7 |  | 15.8 |  |  | Cc1cc(NC(=O)C(C)(C)c2ccccn2)nn1Cc1cc(Cl)ccc1OCc1ccccc1

SMILES | logD [1] | Vd [2] [L/kg] | IC50 [3] [nM] | clearance [4] [mL/min/kg] | half-life [5] [h]
Cc1cc(C(N)=O)nn1Cc1cc(Cl)ccc1OCC(C)C | 3.1 |  | 126 |  | 
